{"data": "Measured values gathered from unrelated publications", "target": "Serine/threonine-protein kinase Nek7 (NEK7, Homo sapiens, UniProt Q8TDX7)", "note": "Each line is one published result; the experiments were not run side by side."}
{"SMILES": "Cc1nc(C2CCN(C(=O)c3ccc(OC(F)(F)F)cc3N)CC2)c2ncc(N3CCN(C)CC3)cc2n1", "observed": "cell-free assay", "method": "competition with immobilised ligand", "concentration": "1 µM", "remaining binding [%]": 100}
{"SMILES": "CN(C)c1nccc(-c2cnn3ncccc23)n1", "observed": "binding", "concentration": "1 µM", "remaining binding [%]": 92}
{"SMILES": "O=C(c1ccc(Nc2ncc(Cl)c(-c3ccc(Cl)s3)n2)cc1)N1CCC(N2CCCC2)CC1", "observed": "binding", "method": "competition with immobilised ligand", "concentration": "1 µM", "remaining binding [%]": 1.4}
{"SMILES": "c1cncc(-c2cccc(Nc3nccc(NC4CCCCC4)n3)c2)c1", "observed": "binding", "method": "competition with immobilised ligand", "concentration": "10 µM", "remaining binding [%]": 79}
{"SMILES": "CCN1CCN(Cc2ccc(C(=O)Nc3ccc(C)c(Oc4ccc5c(c4)CC(=O)N5)c3)cc2C(F)(F)F)CC1", "observed": "binding", "method": "competition with immobilised ligand", "concentration": "1 µM", "remaining binding [%]": 100}
{"SMILES": "CN(C)c1nccc(-c2cnc3ncccn23)n1", "observed": "binding", "concentration": "1 µM", "remaining binding [%]": 90}
{"SMILES": "CC(=O)C1=C(C)N(c2cccc(C(F)(F)F)c2)C(=O)N[C@@H]1c1ccc(C#N)nc1", "observed": "cell-free assay", "method": "competition with immobilised ligand", "concentration": "1 µM", "remaining binding [%]": 100}
{"SMILES": "Nc1ncc2c(n1)-c1c([nH]c3ccc(C#CC4CC4)cc13)CCCC2", "observed": "binding", "method": "competition with immobilised ligand", "concentration": "1 µM", "remaining binding [%]": 88}
{"SMILES": "COc1cc(Nc2nccc(-c3cnn4nc(OC)ccc34)n2)cc(C(F)(F)F)c1", "observed": "binding", "method": "competition with immobilised ligand", "concentration": "1 µM", "remaining binding [%]": 40}
{"SMILES": "CS(=O)(=O)N1CCCC(NC(=O)[C@H](CCC2CCCCC2)NC(=O)c2ccc(CNc3ncnc4c3nnn4-c3ccccc3)cc2)C1 (stereo partly drawn)", "observed": "cell-free assay", "method": "competition with immobilised ligand", "concentration": "0.1 µM", "remaining binding [%]": 88}
{"SMILES": "O=C(Nc1c[nH]nc1C(=O)NC1CCNCC1)c1cc(F)cc(F)c1", "observed": "binding", "method": "competition with immobilised ligand", "concentration": "1 µM", "remaining binding [%]": 100}
{"SMILES": "N[C@H]1CCN(c2nccc(-c3cnn4ncccc34)n2)C1", "observed": "binding", "concentration": "1 µM", "remaining binding [%]": 100}
{"SMILES": "O=C(NCCCN1CCOCC1)c1ccc(Nc2nccc(-c3cc4ccccc4s3)n2)cc1", "observed": "binding", "method": "competition with immobilised ligand", "concentration": "1 µM", "remaining binding [%]": 52}
{"SMILES": "C[C@H]1CCN(c2nccc(-c3cnn4ncccc34)n2)C1", "observed": "binding", "concentration": "1 µM", "remaining binding [%]": 100}
{"SMILES": "O=C(Nc1cccnn1)N1CCC(=Cc2cccc(Oc3ccc(C(F)(F)F)cn3)c2)CC1", "observed": "cell-free assay", "method": "competition with immobilised ligand", "concentration": "1 µM", "remaining binding [%]": 100}
{"SMILES": "Cc1cnc(Nc2ccc(C(=O)N3CCC(N4CCCC4)CC3)cc2)nc1-c1cc2ccccc2s1", "observed": "binding", "method": "competition with immobilised ligand", "concentration": "1 µM", "remaining binding [%]": 0.7}
{"SMILES": "O=C(NCCCC1CCCCC1)c1ccc(CNC(=O)c2cnn(-c3ccccc3)c2C(F)(F)F)cc1", "observed": "cell-free assay", "method": "competition with immobilised ligand", "concentration": "0.1 µM", "remaining binding [%]": 97}
{"SMILES": "Cc1cnn2ncc(-c3ccnc(N(C)C)n3)c2c1", "observed": "binding", "concentration": "1 µM", "remaining binding [%]": 100}
{"SMILES": "O=C(Nc1cnc(Oc2ccc(F)cc2)nc1)N1CCc2ncccc2[C@@H]1c1ccc(F)cc1", "observed": "cell-free assay", "method": "competition with immobilised ligand", "concentration": "1 µM", "remaining binding [%]": 84}
{"SMILES": "CN(CCCC(F)(F)F)c1nccc(-c2cnn3ncccc23)n1", "observed": "binding", "concentration": "1 µM", "remaining binding [%]": 100}
{"SMILES": "CNC(=O)[C@@H]1CC[C@@H](n2c(-c3ccc4cnccc4c3)nc3ccc(C(=O)NCc4cccc(C(N)=O)c4)cc32)C1", "observed": "binding", "method": "competition with immobilised ligand", "concentration": "1 µM", "remaining binding [%]": 92}
{"SMILES": "CN(C)c1ncc(F)c(-c2cnn3ncccc23)n1", "observed": "binding", "concentration": "1 µM", "remaining binding [%]": 95}
{"SMILES": "COc1cnc(Nc2cccc(S(N)(=O)=O)c2)nc1N1CCN(c2ccccc2)C(=O)C1", "observed": "binding", "method": "competition with immobilised ligand", "concentration": "1 µM", "remaining binding [%]": 91}
{"SMILES": "COc1ccc2c(c1)O[C@@H](c1ccc(OC)c(OC)c1)C[C@H]2NC(=O)C1(c2ccc3c(c2)OC(F)(F)O3)CC1", "observed": "cell-free assay", "method": "competition with immobilised ligand", "concentration": "1 µM", "remaining binding [%]": 100}
